Data on 15 compounds can be found in ChEMBL document CHEMBL1944521, “Amide-modified prenylcysteine based Icmt inhibitors: Structure-activity relationships, kinetic analysis and cellular characterization” (Bioorg Med Chem, 2012).

Test [1] concerns the target T1, Protein-S-isoprenylcysteine O-methyltransferase (Homo sapiens, UniProt O60725). Briefly: Inhibition of His-tagged human Icmt membrane protein over-expressed in Saccharomyces cerevisiae 2766 using [14C]-SAM and N-acetyl-S-farnesyl-l-cysteine as substrate measured after 30 mins by scintillation counting.
Test [2] concerns the target T1, Protein-S-isoprenylcysteine O-methyltransferase. Description: Activity at His-tagged human Icmt membrane protein over-expressed in Saccharomyces cerevisiae 2766 using [14C]-SAM as substrate at 25 uM by scintillation counting.
Test [3] has the same target. Briefly: Inhibition of His-tagged human Icmt membrane protein over-expressed in Saccharomyces cerevisiae 2766 using [14C]-SAM and N-acetyl-S-farnesyl-l-cysteine as substrate at 10 uM preincubated on ice and measured after 30 mins by scintillation counting.
The target is the same in test [4]. Briefly: Competitive inhibition of His-tagged human Icmt membrane protein over-expressed in Saccharomyces cerevisiae 2766 using [14C]-SAM and N-acetyl-S-farnesyl-l-cysteine as substrate measured after 30 mins by scintillation counting. In short, it runs like this:
(§1)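 Mode of inhibition: AFC concentration varied at fixed inhibitor levels in the His-hIcmt vapor diffusion assay (14C-SAM, 30 °C, 30 min). Three trials per inhibitor concentration were averaged and plotted as Lineweaver-Burk. KIC and KIU were derived from IC50 by Cheng–Prusoff as adapted by Cer et al.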

Test [5] has the same target. Briefly: Noncompetitive inhibition of His-tagged human Icmt membrane protein over-expressed in Saccharomyces cerevisiae 2766 using [14C]-SAM and N-acetyl-S-farnesyl-l-cysteine as substrate measured after 30 mins by scintillation counting. In short, it runs like this: as §1
The target is the same in test [6]. Description: Inhibition of Icmt-mediated GFP-K-Ras membrane localization in human Jurkat T cells at 0.1 uM after 24 hrs by fluorescent microscopic analysis. Format: cell-based. In short, it runs like this: (§2)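 Jurkat E6.1 cells were electroporated with 20 μg GFP-K-Ras, then treated 24 h at 37 °C with DMSO, simvastatin (20 μM) or compound (0.1, 1, 10 μM). Cells were put on polylysine coverslips, fixed in 3% formaldehyde and viewed by fluorescence microscopy. Localization was scored visually as normal, partial or complete mislocalization in random fields of 100 cells; three independent experiments.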

The target is the same in test [7]. Briefly: Inhibition of Icmt in TCR-stimulated human Jurkat T cells assessed as inhibition of Ras activation at 25 uM after 24 hrs by immunoblot analysis. Format: cell-based. In short, it runs like this: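 Jurkat cells were treated 24 h with compound (25 μM), vehicle or simvastatin (36.7 μM), then held with anti-CD-3ε (20 μg/mL) 15 min on ice and stimulated 10 min at 37 °C. GTP-Ras was pulled down from NP40 lysates on GST-RBD glutathione beads (30 min, 4 °C) and immunoblotted with anti-pan-Ras. Bands were quantified by densitometry; three independent experiments.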

Test [8] shares this target. Description: Inhibition of Icmt in TCR-stimulated human Jurkat T cells assessed as inhibition of Ras-mediated Erk activation at 25 uM after 24 hrs by immunoblot analysis relative to control. Format: cell-based. The method, boiled down: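 Jurkat cells were treated 24 h with compound (25 μM), vehicle or simvastatin (36.7 μM), then held with anti-CD-3ε (20 μg/mL) 15 min on ice and stimulated 10 min at 37 °C. Triton lysates were run on 6–15% gels and immunoblotted for phospho-Erk, with GAPDH as loading control. Bands were quantified by densitometry relative to control; three independent experiments.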
Background: A western blot detects proteins with antibodies after separation by electrophoresis.

The target is the same in test [9]. Briefly: Inhibition of Icmt-mediated GFP-K-Ras membrane localization in human Jurkat T cells at 10 uM after 24 hrs by fluorescent microscopic analysis. Format: cell-based. In short, it runs like this: as §2

As usually defined, the IC50 is the point on the concentration scale where inhibition reaches its midpoint. By inhibition is commonly meant how much of the control response was suppressed.

Calls of active or inactive are those of the source. The calls are words filed in the database; no cut-off is given here.

T1 sequence (O60725 whole entry): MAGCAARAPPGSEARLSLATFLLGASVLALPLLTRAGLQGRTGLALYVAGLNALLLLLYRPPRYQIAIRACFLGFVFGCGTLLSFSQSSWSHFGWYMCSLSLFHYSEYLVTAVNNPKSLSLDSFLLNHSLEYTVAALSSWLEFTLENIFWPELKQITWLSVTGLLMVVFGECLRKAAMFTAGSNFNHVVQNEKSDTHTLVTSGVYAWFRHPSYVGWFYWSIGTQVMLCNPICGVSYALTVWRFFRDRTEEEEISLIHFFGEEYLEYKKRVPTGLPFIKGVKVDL

`CC(=O)N[C@@H](CSC/C=C(\C)CC/C=C(\C)CCC=C(C)C)C(=O)O`: the half-maximal inhibitory concentration (IC50) entry in [1] is listed as “Not Active”.
For the compound `CC(C)=CCC/C(C)=C/CC/C(C)=C/CSC[C@H](NC(=O)c1cccc2c1oc1ccccc12)C(=O)O`, the IC50 in test [1] (read-out: IC50) is 58 µM. Also, in test [2], the result was inactive. In test [3], the inhibition result was “Active”.
As to `CC(C)=CCC/C(C)=C/CC/C(C)=C/CSC[C@H](NC(=O)c1ccccc1Sc1ccccc1)C(=O)O`, the IC50 in test [1] (read-out: IC50) worked out at 14.7 µM. The outcome in [2] was inactive. Moreover, the inhibition entry in test [3] was “Active”.
With `CCCCCCCCCCCSC[C@H](NC(=O)c1ccccc1Oc1ccccc1)C(=O)O`, the IC50 in [1] (read-out: IC50) is 210 µM. In test [2], the result was inactive. For the same compound, the inhibition result in [3] was “Active”.
For `CC(C)=CCC/C(C)=C/CC/C(C)=C/CSC[C@H](NC(=O)c1ccccc1Cc1ccccc1)C(=O)O`, the IC50 in test [1] (read-out: IC50) is 38 µM. In addition, the result in test [2] was inactive. Besides, the inhibition result in test [3] was “Active”.
`CC(C)=CCC/C(C)=C/CC/C(C)=C/CSC[C@H](NC(=O)c1ccccc1Oc1ccccc1)C(=O)O`: the Kic in test [4] is 1.4 µM. In [5], the Kiuc worked out at 4.8 µM. Further, the IC50 in test [1] (read-out: IC50) stood at 6.2 µM.
As to `CC(C)=CCC/C(C)=C/CC/C(C)=C/CSC[C@H](NC(=O)c1ccccc1COCc1ccccc1)C(=O)O`, the IC50 in test [1] (read-out: IC50) amounted to 49 µM. In [2], the outcome was inactive. In addition, the inhibition entry in [3] is “Active”.
On to `CC(C)=CC/C(=C/CSC[C@H](NC(=O)c1ccccc1Oc1ccccc1)C(=O)O)CCc1ccc(-c2ccccc2)cc1`, for which the inhibition in [6] is 35%; in test [9], 75%. The compound further yielded a Kic in test [4] of 0.5 µM. Moreover, the Kiuc in test [5] was 1.9 µM. Moreover, the IC50 in test [1] (read-out: IC50) was 2.5 µM. Besides, the inhibition entry in [7] was “Active”. Further, the fold change (FC) in test [8] turned out to be 3.
For the compound `CC(C)=CCC/C(C)=C/CC/C(C)=C/CC/C(C)=C/CSC[C@H](NC(=O)c1ccccc1Oc1ccccc1)C(=O)O`, the IC50 in [1] (read-out: IC50) came out at 38 µM. In addition, the result in [2] was inactive.
In the case of `CC(C)=CCC/C(C)=C/CC/C(C)=C/CSC[C@H](NC(=O)c1ccccc1OCc1ccccc1)C(=O)O`, in [1] (read-out: IC50), the IC50 is 13.4 µM. For the same compound, the outcome in test [2] was inactive. Also, the inhibition entry in test [3] is “Active”.
Regarding `CC(C)=CCC/C(C)=C/CC/C(C)=C/CSC[C@H](NC(=O)c1ccccc1COc1ccccc1)C(=O)O`, the IC50 in [1] (read-out: IC50) stood at 75 µM. For the same compound, the result in [2] was inactive. The inhibition entry in test [3] is “Active”.
Regarding `CC(C)=CCC/C(C)=C/CC/C(C)=C/CSC[C@@H](NC(=O)c1ccccc1Oc1ccccc1)C(=O)O`, in test [1] (read-out: IC50), the IC50 turned out to be 7.8 µM. Also, in test [2], the outcome was inactive. Also, the inhibition result in test [3] was “Active”.
In the case of `CC(C)=CCC/C(C)=C/CC/C(C)=C/CSC[C@H](NC(=O)c1cccc(Oc2ccccc2)c1)C(=O)O`, the IC50 in test [1] (read-out: IC50) worked out at 22.6 µM. Further, in test [2], the outcome was inactive.
For the compound `CC(C)=CCC/C(C)=C/CC/C(C)=C/CSC[C@H](NC(=O)c1ccc(Oc2ccccc2)cc1)C(=O)O`, the IC50 in test [1] (read-out: IC50) came to 63 µM. Besides, in test [2], the outcome was inactive.
Consider `CC(C)=CCC/C(C)=C/CC/C(C)=C/CSC[C@@H](C(=O)O)N(C)C(=O)c1ccccc1Oc1ccccc1`, for which the IC50 in test [1] (read-out: IC50) is 6.7 µM. Also, the outcome in test [2] was inactive. Also, the inhibition entry in [3] is “Active”.
